Laboratory results taken from ChEMBL document CHEMBL2010787, “Design and synthesis of novel 5-phenyl-N-piperidine ethanone containing 4,5-dihydropyrazole derivatives as potential antitumor agents” (Eur J Med Chem, 2012).

Assays:
Bcap37 = assay: Cytotoxicity against human Bcap37 cells after 48 hrs by MTT assay; format: functional, cell-based; conditions: Bcap37, 48 h
Procedure, shortened: (§1)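 Log-phase tumor cells grown in RPMI 1640 with 10% FBS, diluted to 3 × 10⁴ cells/mL, and seeded in 96-well plates. Plates were held 24 h at 37 °C in 5% CO₂, then compounds were added at preset concentrations (6 wells each), with 5-fluorouracil as positive reference. After 48 h exposure, MTT in PBS (2.5 mg/mL) was added for 4 h. Formazan was dissolved in DMSO and read at 570 nm. IC50 is the concentration giving 50% survival; results are the mean of three experiments in triplicate.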

[1] = biological target: Telomerase reverse transcriptase (Homo sapiens, UniProt O14746); assay: Inhibition of telomerase activity in human MGC803 cells after 24 hrs by TRAP-PCR-ELISA assay
Sequence of Telomerase reverse transcriptase (O14746 whole entry): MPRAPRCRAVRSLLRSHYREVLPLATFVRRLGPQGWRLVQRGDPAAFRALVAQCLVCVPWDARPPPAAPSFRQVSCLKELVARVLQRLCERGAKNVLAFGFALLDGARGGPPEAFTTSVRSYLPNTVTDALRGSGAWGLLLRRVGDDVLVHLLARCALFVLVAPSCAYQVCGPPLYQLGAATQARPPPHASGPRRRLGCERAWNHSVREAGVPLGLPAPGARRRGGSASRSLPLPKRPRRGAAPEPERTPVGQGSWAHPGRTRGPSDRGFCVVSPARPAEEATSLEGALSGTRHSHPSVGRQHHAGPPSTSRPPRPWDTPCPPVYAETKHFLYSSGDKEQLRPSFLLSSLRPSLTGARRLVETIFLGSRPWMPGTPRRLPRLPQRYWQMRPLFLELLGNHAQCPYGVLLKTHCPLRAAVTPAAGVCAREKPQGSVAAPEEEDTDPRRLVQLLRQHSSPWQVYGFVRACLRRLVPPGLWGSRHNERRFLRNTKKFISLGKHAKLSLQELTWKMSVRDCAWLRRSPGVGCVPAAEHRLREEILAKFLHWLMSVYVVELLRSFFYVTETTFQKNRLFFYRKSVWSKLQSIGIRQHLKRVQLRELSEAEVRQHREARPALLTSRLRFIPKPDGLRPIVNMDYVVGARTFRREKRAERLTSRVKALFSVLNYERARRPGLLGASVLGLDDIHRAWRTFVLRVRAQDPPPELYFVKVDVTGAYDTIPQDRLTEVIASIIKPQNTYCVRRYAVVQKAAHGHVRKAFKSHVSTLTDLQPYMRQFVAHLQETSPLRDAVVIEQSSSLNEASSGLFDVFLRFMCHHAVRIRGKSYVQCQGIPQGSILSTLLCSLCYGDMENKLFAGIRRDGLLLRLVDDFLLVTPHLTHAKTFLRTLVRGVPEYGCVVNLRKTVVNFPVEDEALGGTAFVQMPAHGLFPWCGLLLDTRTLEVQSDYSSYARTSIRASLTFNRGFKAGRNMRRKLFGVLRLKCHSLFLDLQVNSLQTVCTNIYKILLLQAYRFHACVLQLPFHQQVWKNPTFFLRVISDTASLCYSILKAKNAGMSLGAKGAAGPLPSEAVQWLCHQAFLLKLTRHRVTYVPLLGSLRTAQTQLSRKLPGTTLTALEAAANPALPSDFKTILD

MGC-803 = assay: Cytotoxicity against human MGC803 cells after 48 hrs by MTT assay; format: functional, cell-based; conditions: MGC-803, 48 h; procedure, shortened: as §1
SGC-7901 = assay: Cytotoxicity against human SGC7901 cells after 48 hrs by MTT assay; format: functional, cell-based; conditions: SGC-7901, 48 h; procedure, shortened: as §1

**Q.** What does the source list for `CC1=NN(C(=O)CN2CCC(O)CC2)C(c2ccccc2O)C1` (stereo not given)?
**A.** IC50 (Bcap37): 18.7 µM; IC50 [1]: 9.11 µM; IC50 (MGC-803): 4.12 µM; IC50 (SGC-7901): 5.71 µM

**Q.** What does the source list for `CC1=NN(C(=O)CN2CCCCC2C)C(c2ccccc2O)C1` (stereo not given)?
**A.** IC50 (Bcap37): 16.3 µM; IC50 (MGC-803): 11.7 µM; IC50 (SGC-7901): 11.2 µM

**Q.** `CCC1CCCCN1CC(=O)N1N=C(C)CC1c1ccccc1O` (stereo not given) was tested. Which IC50 (Bcap37) did it give?
**A.** Its IC50 is 10.7 µM.

**Q.** What about the IC50 (MGC-803) of the same compound?
**A.** The IC50 was 15.7 µM.

**Q.** What about the IC50 (SGC-7901) of the same compound?
**A.** Its IC50 is 12.9 µM.

**Q.** What does the source list for `CC1=NN(C(=O)CN2CCC(C)CC2)C(c2ccccc2O)C1` (stereo not given)?
**A.** IC50 (Bcap37): 6.81 µM; IC50 [1]: 5.99 µM; IC50 (MGC-803): 3.55 µM; IC50 (SGC-7901): 4.6 µM

**Q.** Which results are given for `CC1=NN(C(=O)CN2CCCCC2C(N)=O)C(c2ccccc2O)C1` (stereo not given)?
**A.** IC50 (Bcap37): 41.1 µM; IC50 (MGC-803): 38.8 µM; IC50 (SGC-7901): 39.2 µM

**Q.** How did the IC50 (Bcap37) turn out when `CC1=NN(C(=O)CN2CCC(C(F)(F)F)CC2)C(c2ccccc2O)C1` (stereo not given) was run?
**A.** The IC50 was 8.55 µM.

**Q.** What about the IC50 [1] of the same compound?
**A.** Its IC50 is 8.81 µM.

**Q.** What about the IC50 (MGC-803) of the same compound?
**A.** Its IC50 is 2.64 µM.

**Q.** What about the IC50 (SGC-7901) of the same compound?
**A.** The IC50 was 3.22 µM.

**Q.** `CC1=NN(C(=O)CN2CCCCC2[N+](=O)[O-])C(c2ccccc2O)C1` (stereo not given) was tested. Which IC50 (Bcap37) did it give?
**A.** The IC50 was 32.3 µM.

**Q.** And the IC50 [1]?
**A.** Its IC50 is 42.1 µM.

**Q.** What about the IC50 (MGC-803) of the same compound?
**A.** Its IC50 is 28.3 µM.

**Q.** What about the IC50 (SGC-7901) of the same compound?
**A.** The IC50 was 30.7 µM.

**Q.** `CCC1CCCCN1CC(=O)N1N=C(c2cc3ccccc3oc2=O)CC1c1ccccc1` (stereo not given) was tested. Which IC50 (Bcap37) did it give?
**A.** Its IC50 is 7.3 µM.

**Q.** What about the IC50 (MGC-803) of the same compound?
**A.** Its IC50 is 8.71 µM.

**Q.** And the IC50 (SGC-7901)?
**A.** The IC50 was 6 µM.

**Q.** With `CC1CCN(CC(=O)N2N=C(c3cc4ccccc4oc3=O)CC2c2ccccc2)CC1` (stereo not given) as the compound, how does the IC50 (Bcap37) read?
**A.** The IC50 was 6.57 µM.

**Q.** What about the IC50 [1] of the same compound?
**A.** Its IC50 is 2 µM.

**Q.** What about the IC50 (MGC-803) of the same compound?
**A.** The IC50 was 3.01 µM.

**Q.** And the IC50 (SGC-7901)?
**A.** Its IC50 is 4.7 µM.

**Q.** What does the source list for `O=C(CN1CCC(Br)CC1)N1N=C(c2cc3ccccc3oc2=O)CC1c1ccccc1` (stereo not given)?
**A.** IC50 (Bcap37): 8.76 µM; IC50 [1]: 4.11 µM; IC50 (MGC-803): 7.01 µM; IC50 (SGC-7901): 10.3 µM

**Q.** How did the IC50 (Bcap37) turn out when `O=c1[nH]cc(F)c(=O)[nH]1` [FLUOROURACIL] was run?
**A.** Its IC50 is 5.33 µM.

**Q.** And the IC50 (MGC-803)?
**A.** The IC50 was 3.42 µM.

**Q.** What about the IC50 (SGC-7901) of the same compound?
**A.** Its IC50 is 7.11 µM.

**Q.** How did the IC50 [1] turn out when `CC[n+]1c(-c2ccccc2)c2cc(N)ccc2c2ccc(N)cc21` [HOMIDIUM BROMIDE] was run?
**A.** The IC50 was 2.47 µM.
